In PubChem BioAssay AID588804 (The Scripps Research Institute Molecular Screening Center, 2011):
The source made the active and inactive calls.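 Rule for the calls: active = In either cell panel, a half-cytotoxic dose CC50 of 5 µM or lower marks a compound as cytotoxic; inactive = Both panels show CC50 exceeding 5 µM.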

Test: Neuro-2A neuroblastoma viability reduction – cell-based, WST-1 absorbance, serum-free and serum media, cytotoxicity control for PME-1 inhibitor project, dose response (AID 588804)
Settings: Neuro-2A viability, 48 h
How it was run: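 Detection: WST-1 conversion to formazan, absorbance readout; test system: Neuro-2A murine neuroblastoma cells; evaluation: % surviving cells and CC50 from three-parameter sigmoidal fit; control set: compound-free cells as high control, no-cell wells as low; times: cells grown 36 h before dosing, 48 h compound exposure at 37 °C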

SMILES	CC50 (with serum)	CC50 (without serum)
CC[C@@]1(c2ccc(Cl)cc2)C(=O)N(C(=O)OC)N1C(=O)OC	> 10 µM (inactive)	> 10 µM (inactive)
CCCOC(=O)N1C(=O)[C@@](CC)(c2ccc(C)cc2)N1C(=O)OCCC	> 10 µM (inactive)	> 10 µM (inactive)
CC[C@@]1(c2ccc(C)cc2)C(=O)N(C(=O)OC(C)C)N1C(=O)OC(C)C	> 10 µM (inactive)	> 10 µM (inactive)
